According to ChEMBL document CHEMBL1141301, “Trypanocidal and antileishmanial dihydrochelerythrine derivatives from Garcinia lucida” (J Nat Prod, 2007):

How the values were obtained:
Vero = assay: Cytotoxicity against african green monkey Vero cells; format: cell-based; details: Chlorocebus sabaeus
[1] = test system: Trypanosoma brucei brucei; assay: Antitrypanosomal activity against Trypanosoma brucei brucei MITat 1.2 variant 221; format: functional, organism-based
Outline: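 Bloodstream-form parasites (MITat 1.2, variant 221) grown axenically in HMI-9 medium, run by a previously reported protocol. Pentamidine and suramin included as standards. IC50 taken as the mean of three tests done on different days.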

Leishmania donovani [2] = assay: Antileishmanial activity against Leishmania donovani promastigotes at 100 uM; format: functional
Leishmania donovani [3] = assay: Antileishmanial activity against Leishmania donovani axenic amastigotes; format: functional, organism-based
Outline: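 L. donovani amastigote-like parasites (WHO MHOM/SD/62/1S-CL2D), axenic; 3-day growth inhibition assay read with tetrazolium dye-based CellTiter reagent; IC50 determined.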

Leishmania donovani [4] = assay: Antileishmanial activity against Leishmania donovani promastigotes at 1 uM; format: functional
Leishmania donovani [5] = assay: Antileishmanial activity against Leishmania donovani promastigotes at 10 uM; format: functional
RAW = assay: Cytotoxicity against mouse RAW cells; format: cell-based
Outline: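 RAW 264.7 murine macrophages in DMEM with 10% heat-inactivated FBS, antibiotics, 2 mM L-glutamine at 37 °C, 5% CO2; 1 × 10^5 cells treated or untreated with compounds for 48 h; viability read with alamarBlue.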

Leishmania donovani [6] = assay: Antileishmanial activity against Leishmania donovani promastigotes in RAW cells assessed as reduction in infection; format: functional; design: scale not given: the % may be the effect or the level left
Outline: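 RAW 264.7 macrophages (1 × 10^6) plated 2 h, infected 6 h with stationary-phase luciferase-transfected L. donovani promastigotes at 20:1 parasite:macrophage; free parasites washed off with PBS; compound-treated; survival by luciferase luminescence 24 h later; triplicate; % reduction in infection versus untreated wells.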

| SMILES | IC50 (Vero) [µM] | IC50 [1] [µM] | inhibition at 100 µM (Leishmania donovani [2]) [%] | IC50 (Leishmania donovani [3]) [µM] | inhibition at 1 µM (Leishmania donovani [4]) [%] | inhibition at 10 µM (Leishmania donovani [5]) [%] | Activity (RAW) | Activity (Leishmania donovani [6]) [%] |
| --- | --- | --- | --- | --- | --- | --- | --- | --- |
| C=CC(C)(C)c1c(O)c(O)c(C(C)(C)C=C)c2c3c(ccc12)-c1ccc(OC)c(OC)c1[C@H](CC(C)=O)N3C [LUCIDAMINE B] | 17.5 | 4.1 | 64 | 6.8 | 14 | 48 | Toxic |  |
| Cc1ccc(C(=O)Nc2ccc(S(=O)(=O)O)c3cc(S(=O)(=O)O)cc(S(=O)(=O)O)c23)cc1NC(=O)c1cccc(NC(=O)Nc2cccc(C(=O)Nc3cc(C(=O)Nc4ccc(S(=O)(=O)O)c5cc(S(=O)(=O)O)cc(S(=O)(=O)O)c45)ccc3C)c2)c1 [SURAMIN] |  | 0.2 |  |  |  |  |  |  |
| CC(C)CNC(=O)/C=C/c1ccc2c(c1)OCO2 [FOGARAMIDE] |  |  |  |  |  |  | Non-toxic |  |
| COc1ccc2c(c1OC)[C@H](CC(C)=O)N(C)c1c-2ccc2cc3c(cc12)OCO3 | 15.3 | 3.9 | 100 | 6.6 | 23 | 87 |  | 57.4 |
| N=C(N)c1ccc(OCCCCCOc2ccc(C(=N)N)cc2)cc1 [PENTAMIDINE] | 13.7 | 0.0025 |  | 1.3 |  |  |  |  |
| COc1ccc2c(c1OC)[C@H](CC(C)=O)N(C)c1c-2ccc2cc(O)c(O)cc12 [LUCIDAMINE A] | 11.6 | 14.1 | 100 | 10.8 | 23 | 76 | Toxic |  |
| c1cc2c(cc1[C@H]1OC[C@H]3[C@@H]1CO[C@@H]3c1ccc3c(c1)OCO3)OCO2 [SESAMIN] |  |  |  |  |  |  | Non-toxic |  |
| COc1ccc2c(c1OC)CN(C)c1c-2ccc2cc3c(cc12)OCO3 [DIHYDROCHELERYTHRINE] | 35.4 | 0.8 | 100 | 2 | 36 | 89 |  | 70.9 |
